Data from ChEMBL document CHEMBL1156597, “Structure-activity relationship of kahalalide F synthetic analogues” (J Med Chem, 2008).

Tests used:
[1] = system: LNCaP; assay: Cytotoxicity against human LNcaP cells after 48 hrs by SRB assay; type: functional; settings: for CC50: read-out: LC50 (the source's name)
In short: (§1)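 Cells grown in RPMI 1640 with 10% FBS and penicillin/streptomycin at 37 °C and 5% CO₂, trypsinized, then seeded at 5 × 10³/well. After 18 h drug-free attachment, samples in DMSO/EtOH/PBS (0.5:0.5:99) were added for 48 h continuous exposure. Cells were fixed with cold TCA (1 h, 4 °C) and stained with SRB (10 min). Tris-solubilized stain read at 490 nm. Triplicate wells, mean ± SD; GI₅₀ derived.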

[2] = system: LoVo; assay: Cytotoxicity against human LoVo cells after 48 hrs by SRB assay; type: functional; settings: for CC50: read-out: LC50 (the source's name)
[3] = Cytotoxicity against human IGROV-ET cells after 48 hrs by SRB assay; type: functional; settings: for CC50: read-out: LC50 (the source's name); in short: as §1
[4] = system: HT-29; assay: Cytotoxicity against human HT29 cells after 48 hrs by SRB assay; type: functional, cell-based; settings: Homo sapiens, HT-29, 48 h; for CC50: read-out: LC50 (the source's name); in short: as §1
[5] = system: SK-MEL-28; assay: Cytotoxicity against human SK-MEL-28 cells after 48 hrs by SRB assay; type: functional, cell-based; settings: Homo sapiens, SK-MEL-28, 48 h; for CC50: read-out: LC50 (the source's name); in short: as §1
[6] = Cytotoxicity against human IGROV cells after 48 hrs by SRB assay; type: functional; settings: for CC50: read-out: LC50 (the source's name); in short: as §1
[7] = system: HeLa; assay: Cytotoxicity against human HeLa cells after 48 hrs by SRB assay; type: functional; settings: for CC50: read-out: LC50 (the source's name); in short: as §1
[8] = Cytotoxicity against human HeLa-APL cells after 48 hrs by SRB assay; type: functional; in short: as §1
[9] = system: K562; assay: Cytotoxicity against human K562 cells after 48 hrs by SRB assay; type: functional; settings: K562, 48 h; for CC50: read-out: LC50 (the source's name); in short: as §1
[10] = system: PANC-1; assay: Cytotoxicity against human PANC1 cells after 48 hrs by SRB assay; type: functional; settings: PANC-1, 48 h; for CC50: read-out: LC50 (the source's name); in short: as §1
[11] = system: DU-145; assay: Cytotoxicity against human DU145 cells after 48 hrs by SRB assay; type: functional, cell-based; settings: Homo sapiens, DU-145, 48 h; for CC50: read-out: LC50 (the source's name); in short: as §1
[12] = system: A549; assay: Cytotoxicity against human A549 cells after 48 hrs by SRB assay; type: functional, cell-based; settings: Homo sapiens, A549, 48 h; in short: as §1
[13] = system: SK-BR-3; assay: Cytotoxicity against human SKBR3 cells after 48 hrs by SRB assay; type: functional; settings: SK-BR-3, 48 h; for GI50: read-out: GI50; for CC50: read-out: LC50 (the source's name); in short: as §1

C/C=C1\NC(=O)[C@H](Cc2ccccc2)NC(=O)[C@@H](C(C)C)NC(=O)[C@@H]([C@H](C)CC)NC(=O)[C@H](NC(=O)[C@H](NC(=O)[C@H](CCCN)NC(=O)[C@H]2CCCN2C(=O)[C@H](NC(=O)[C@H](Cc2ccccc2)NC(=O)[C@@H](NC(=O)[C@H](NC(=O)CCCC(C)C)C(C)C)[C@@H](C)O)C(C)C)[C@H](C)CC)[C@H](C)OC(=O)[C@H](C(C)C)NC1=O
GI50 [1]: 857 nM | TGI [1]: 941 nM | CC50 [1]: 1030 nM | GI50 [2]: 290 nM | TGI [2]: 310 nM | CC50 [2]: 333 nM | GI50 [3]: 184 nM | GI50 ([3]; read-out: GI50): 194 nM | CC50 [3]: 262 nM | CC50 [4]: 69.5 nM | GI50 [5]: 739 nM | GI50 ([5]; read-out: GI50): 730 nM | CC50 [5]: 760 nM | GI50 [6]: 250 nM | GI50 ([6]; read-out: GI50): 337 nM | CC50 [6]: 343 nM | GI50 [7]: 432 nM | TGI [7]: 542 nM | CC50 [7]: 607 nM | GI50 [8]: 816 nM | LC50 (concentration giving 50% net cell kill) [8]: 768 nM | TGI [8]: 795 nM | GI50 [9]: 1740 nM | TGI [9]: 1560 nM | CC50 [9]: 1380 nM | GI50 [10]: 2540 nM | TGI [10]: 3530 nM | CC50 [10]: 2450 nM | GI50 [11]: 752 nM | GI50 ([11]; read-out: GI50): 612 nM | CC50 [11]: 785 nM | GI50 [12]: 875 nM | LC50 [12]: 960 nM | GI50 ([12]; read-out: GI50): 722 nM | TGI [13]: 323 nM | GI50 [13]: 325 nM | CC50 [13]: 260 nM

C/C=C1\NC(=O)[C@H](Cc2ccccc2)NC(=O)[C@@H](C(C)C)NC(=O)[C@@H]([C@H](C)CC)NC(=O)[C@H](NC(=O)[C@H](NC(=O)[C@H](CCCN)NC(=O)[C@H]2CCCN2C(=O)[C@H](NC(=O)[C@H](CC(C)C)NC(=O)[C@@H](NC(=O)[C@H](NC(=O)CCCC(C)C)C(C)C)[C@@H](C)O)C(C)C)[C@H](C)CC)[C@H](C)OC(=O)[C@H](C(C)C)NC1=O
GI50 [1]: 1030 nM | TGI [1]: 1120 nM | CC50 [1]: 1230 nM | GI50 [2]: 312 nM | TGI [2]: 324 nM | CC50 [2]: 337 nM | TGI [3]: 380 nM | GI50 ([3]; read-out: GI50): 350 nM | CC50 [3]: 383 nM | GI50 [4]: 612 nM | TGI [4]: 679 nM | CC50 [4]: 479 nM | TGI [5]: 9120 nM | GI50 ([5]; read-out: GI50): 964 nM | CC50 [5]: 8750 nM | TGI [6]: 4020 nM | GI50 ([6]; read-out: GI50): 464 nM | CC50 [6]: 375 nM | GI50 [7]: 1020 nM | TGI [7]: 887 nM | CC50 [7]: 765 nM | GI50 [8]: 939 nM | LC50 (concentration giving 50% net cell kill) [8]: 807 nM | TGI [8]: 871 nM | GI50 [9]: 2100 nM | TGI [9]: 2210 nM | CC50 [9]: 2300 nM | GI50 [10]: 3290 nM | TGI [10]: 4870 nM | CC50 [10]: 2510 nM | GI50 [11]: 903 nM | GI50 ([11]; read-out: GI50): 941 nM | CC50 [11]: 863 nM | LC50 [12]: 1110 nM | TGI [12]: 1190 nM | GI50 ([12]; read-out: GI50): 1280 nM | TGI [13]: 482 nM | GI50 [13]: 445 nM | CC50 [13]: 689 nM

C/C=C1\NC(=O)[C@H](Cc2ccccc2)NC(=O)[C@@H](C(C)C)NC(=O)[C@@H]([C@H](C)CC)NC(=O)[C@H](NC(=O)[C@H](NC(=O)[C@H](CCCN)NC(=O)[C@H]2CCCN2C(=O)[C@H](NC(=O)[C@@H](NC(=O)[C@@H](NC(=O)[C@H](NC(=O)c2ccc(C(F)(F)F)cc2)C(C)C)[C@@H](C)O)C(C)C)C(C)C)[C@H](C)CC)[C@H](C)OC(=O)[C@H](C(C)C)NC1=O
GI50 [1]: 341 nM | TGI [1]: 621 nM | CC50 [1]: 799 nM | GI50 [2]: 253 nM | TGI [2]: 268 nM | CC50 [2]: 286 nM | GI50 [3]: 223 nM | GI50 ([3]; read-out: GI50): 140 nM | CC50 [3]: 294 nM | CC50 [4]: 76.5 nM | GI50 [5]: 823 nM | GI50 ([5]; read-out: GI50): 839 nM | CC50 [5]: 809 nM | GI50 [6]: 236 nM | GI50 ([6]; read-out: GI50): 247 nM | CC50 [6]: 321 nM | GI50 [7]: 348 nM | TGI [7]: 526 nM | CC50 [7]: 601 nM | GI50 [8]: 519 nM | LC50 (concentration giving 50% net cell kill) [8]: 717 nM | TGI [8]: 665 nM | CC50 [9]: 2340 nM | GI50 [10]: 1840 nM | TGI [10]: 2260 nM | CC50 [10]: 2430 nM | GI50 [11]: 685 nM | GI50 ([11]; read-out: GI50): 310 nM | CC50 [11]: 800 nM | GI50 [12]: 254 nM | LC50 [12]: 473 nM | GI50 ([12]; read-out: GI50): 202 nM | TGI [13]: 289 nM | GI50 [13]: 303 nM | CC50 [13]: 223 nM
